Hits are enriched below; roughly 3.5% of the tested compounds scored in any of these assays.
MrgX1 allo act – allosterically activates human MrgX1 receptor signaling. Q96LB2. MrgX1-HEK293, Fluo-4 calcium flux, FDSS; hits give high values. B-score at 10 µM. 310,000 compounds, 0.63% hits. AID 588675;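 active = plate-corrected calcium response at least 3 library SD above typical, normal starting fluorescence, not activating the receptor alone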;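 also: compound read alongside a low EC10 to EC30 dose of BAM8-22 agonist; peak minus trough fluorescence over baseline measured at the second addition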
Target sequence (Q96LB2 whole entry, looked up): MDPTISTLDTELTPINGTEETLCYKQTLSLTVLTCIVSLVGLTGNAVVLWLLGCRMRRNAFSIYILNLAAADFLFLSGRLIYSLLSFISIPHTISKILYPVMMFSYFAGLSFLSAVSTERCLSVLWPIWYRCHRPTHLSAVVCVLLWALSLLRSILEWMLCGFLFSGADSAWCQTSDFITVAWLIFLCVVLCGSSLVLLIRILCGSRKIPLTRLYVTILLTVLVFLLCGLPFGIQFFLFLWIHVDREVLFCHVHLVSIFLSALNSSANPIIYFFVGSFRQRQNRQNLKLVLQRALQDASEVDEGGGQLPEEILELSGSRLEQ
MrgX1 agonist – activates human MrgX1 receptor signaling; Q96LB2; MrgX1-HEK293 cells, Fluo-4 calcium fluorescence, agonist mode; hits give high values; B-score at 10 µM; 310,000 compounds, 0.44% hits; AID 588627;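 active = calcium response B-score plate-corrected fluorescence ratio at least 3 library SD, with starting fluorescence B-score inside 5 SD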
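Material: MrgX1-expressing HEK293 cells / Dosing: compound as first of three additions / Incubation: overnight seeding, then 1 h dark dye loading / Signal: Fluo-4 NW calcium fluorescence / Evaluation: B-scored fluorescence response ratio / Benchmarks: positive and negative control wells on each plate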
RGS4 block – human RGS4 inhibition; P49798; HEK293 M3R/RGS4 inducible, Fluo-4 calcium flux; hits give high values; triggered by carbachol at its EC20; B-score at 10 µM; 310,000 compounds, 0.45% hits;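 active = B-score, a plate-corrected calcium signal, over three deviations above library mean, with baseline fluorescence within five deviations of library mean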;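 also: RGS4 expression induced by doxycycline in cells with stable M3 receptor; B-score is computed from the integrated fluorescence ratio over baseline after carbachol; higher B-score means a larger calcium signal and so more RGS4 inhibition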
Target sequence (P49798 whole entry, looked up): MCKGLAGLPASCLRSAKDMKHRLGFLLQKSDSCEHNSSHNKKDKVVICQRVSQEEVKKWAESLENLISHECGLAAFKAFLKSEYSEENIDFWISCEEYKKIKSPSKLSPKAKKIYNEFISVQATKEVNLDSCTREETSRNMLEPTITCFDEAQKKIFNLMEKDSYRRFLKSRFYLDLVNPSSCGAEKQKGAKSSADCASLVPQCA
RGS4 act – potentiators or activators of RGS4 | AID 463111 | HEK293 M3R/inducible RGS4, carbachol calcium flux Fluo4; hits give low values | 310,000 compounds, 0.92% hits | B-score at 10 µM;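 active = B-score of the integrated calcium signal more than 4 SD below the library mean, with starting fluorescence not abnormally high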;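 also: negative B-score means reduced calcium response which marks RGS4 activation or potentiation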
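Assay system: Inducible-RGS4 HEK293 cells carrying M3 receptor | Schedule: Compound preincubation 20 min at room temperature before agonist | Signal: Kinetic calcium fluorescence imaging with Fluo4-AM dye, 2 µM | Read-out basis: B score from integrated fluorescence ratio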
MrgX1 antagonist – human MrgX1 receptor antagonism, primary screen | Q96LB2 | MRGX1-HEK293 calcium flux, Fluo-4, BAM8-22 antagonism; hits give low values | B-score at 10 µM | 310,000 compounds, 1.3% hits | AID 588676;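 active = calcium-response B-score plate-corrected more than 3 library SD below zero, starting fluorescence within 5 deviations, no agonist response on first addition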;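 also: peak minus trough fluorescence over baseline after final BAM8-22 challenge near maximal dose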
RGS4 inh valid – validation of RGS4 inhibitors. shares compounds with RGS4 block. HEK293 M3R/RGS4, carbachol calcium Fluo-4 fluorescence; carbachol added at its EC20; 0 = buffer wells, 100 = carbachol control. calcium response, % at 10 µM. 1,700 compounds, 65% hits;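 active = duplicate-averaged calcium response above the buffer-only control mean plus 5 SD of those controls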;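 also: integrated fluorescence ratio F max minus min over baseline F0; higher response in RGS4-induced cells means RGS4 inhibition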
M3R Ca ctr – counter-screen for RGS4 inhibitors: effect in non-induced cells; shares compounds with RGS4 block; HEK293 M3R non-induced, carbachol calcium Fluo-4; submaximal (EC20) carbachol stimulus; buffer wells 0%, carbachol control wells 100%; activity (percent), % at 10 µM; 1,900 compounds, 20% hits; AID 493000; call rule not given here;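 also: RGS4 induction absent so cells express M3R without RGS4; higher means more calcium signal and flags a non-specific hit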
RGS4 inh ctr2 – second counter-screen for RGS4 inhibitors: non-induced cells without carbachol; HEK293 M3R/RGS4 non-induced, Fluo-4 calcium, no carbachol; normalised: buffer wells 0%, carbachol wells 100%; calcium response (agonist-mode artifact), % at 10 µM; 1,900 compounds, 22% hits; shares compounds with RGS4 block;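 active = duplicate-averaged calcium rise in uninduced cells above buffer wells' mean plus 5 SD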
Hits are given with their value; - = inactive; . = no result given.

SMILES | MrgX1 allo act | MrgX1 agonist | RGS4 block | RGS4 act | MrgX1 antagonist | RGS4 inh valid | M3R Ca ctr | RGS4 inh ctr2
CC(NC(=O)CCC(=O)c1ccccc1)c1ccc(F)cc1 (stereo unspecified) | - | - | - | - | - | . | . | .
COc1ccc(NS(=O)(=O)c2cccc(C(=O)NNC(=O)CN3C(=O)NC(C)(C)C3=O)c2)cc1 | - | - | - | - | - | . | . | .
O=C1/C(=C/c2cccnc2)Sc2ccccc21 | - | 47 | 7.9 | - | - | 42% | 46% | 32%
Cc1[nH]nc(N)c1N=Nc1ccc(Br)cc1 | - | - | 17 | - | - | 20% | - | -
O=C(CCl)Nc1nc(-c2ccco2)c(-c2ccco2)s1 | - | - | 5.8 | - | - | - | - | -
Cc1cccc(NC(=O)CSCC(=O)N2CCN(Cc3ccc4c(c3)OCO4)CC2)c1 | - | - | - | - | - | . | . | .
CCOCC(=O)N1CCN(c2ccccc2OC)CC1 | - | - | - | - | - | . | . | .
CCCCNC(=O)C(=O)NCC1CCCN1S(=O)(=O)c1cccs1 (stereo unspecified) | - | - | - | - | - | . | . | .
CCOC(=O)CNC(=O)COc1coc(CN2CCN(c3ccccc3F)CC2)cc1=O | - | - | - | - | - | . | . | .
Cc1cc(=O)oc2cc(NC(=O)CN3C(=O)NC(C)(c4ccccc4)C3=O)ccc12 (stereo unspecified) | - | - | - | - | - | . | . | .
CC(NC(=O)c1cc(F)c(F)c(F)c1F)c1ccc(-n2ccnc2)cc1 (stereo unspecified) | - | - | - | - | - | . | . | .
O=C(COC(=O)C12CC3CC(CC(O)(C3)C1)C2)Nc1ccccc1OC(F)F | - | - | - | - | - | . | . | .
Cc1cc(C(=O)NC2CCCN(Cc3ccc(Cl)cc3)C2)n(C)n1 (stereo unspecified) | - | - | - | - | - | . | . | .
CCN(CC)CCn1c2c(c(SCC(=O)Nc3nc4ccccc4s3)nc1=O)CCC2 | - | - | - | - | - | . | . | .
C/C(=N\NC(=O)c1ccc(NS(=O)(=O)c2cccs2)cc1)c1ccc(O)cc1O | - | - | - | - | - | . | . | .
O=C(CCNC(=O)C1CCN(S(=O)(=O)c2ccc(F)cc2)CC1)NCCc1ccc(Cl)cc1 | - | - | - | - | - | . | . | .
COc1ccc(C)cc1NC(=O)Nc1ccc(C(=O)N2CCCC2)cc1 | - | - | - | - | - | . | . | .
O=C(NCCNC(=O)c1ccccc1Br)c1cccnc1 | - | - | - | - | - | . | . | .
O=[N+]([O-])c1ccc(-n2nncc2-c2ccccc2)cc1 | - | - | - | - | - | . | . | .
CC(C)(C)c1cccc(/C=N/O)c1O | - | - | 11 | - | - | 24% | 44% | -
CCOC(=O)[C@H]1[C@H]2COc3cc(OC)ccc3[C@@H]2N2C(=O)N(c3ccc(Cl)cc3)C(=O)[C@@]12C | - | - | - | - | - | - | - | -
N#C/C(=C\c1c(F)cccc1Cl)C(=O)NC1CC1 | - | - | - | - | - | . | . | .
CC(=O)N1CCc2cc(S(=O)(=O)NC(C)c3ccccc3)ccc21 (stereo unspecified) | - | - | - | - | - | - | - | -
O=C(NC(=O)c1csnn1)Nc1ccccc1Cl | - | - | - | - | - | . | . | .
CC(=O)Nc1ccc(NC(=O)CSc2ccc([N+](=O)[O-])cn2)cc1 | - | - | - | - | - | . | . | .
SMILES | MrgX1 allo act | MrgX1 agonist | RGS4 block | RGS4 act | MrgX1 antagonist | RGS4 inh valid | M3R Ca ctr | RGS4 inh ctr2
CN(C)c1nc(-c2cccnc2)nc(-c2ccccc2)c1C#N | - | - | - | - | - | . | . | .
COc1cc(NC(=O)C2CC(c3c(F)cccc3Cl)=NO2)cc(OC)c1OC (stereo unspecified) | - | - | - | - | - | . | . | .
CC(=O)OCCCNc1cc(Sc2nc3ccccc3s2)c2nonc2c1[N+](=O)[O-] | - | - | 4.7 | - | - | - | - | 113%
Cc1noc(NS(=O)(=O)c2ccc(N/C=C/C(=O)c3ccc(F)cc3)cc2)c1C | - | - | - | - | - | . | - | -
CCN1CCN(Cc2c(O)ccc3c2O/C(=C\c2ccc(C)cc2)C3=O)CC1 | - | - | - | - | - | . | . | .
COCCNC(=S)N/N=C(\C)c1ccccc1OC | - | - | 5.7 | - | - | 40% | - | -
COc1ccc(N2CCN(Cc3nc(N)nc(Nc4ccc(C)c(Cl)c4)n3)CC2)cc1 | - | - | - | - | - | - | - | -
CCOC(=O)C1=NN(C(=O)c2ccccc2)C(O)(c2ccc(C)cc2)C1 (stereo unspecified) | - | - | - | - | - | . | . | .
CC(C)N(CCCNC(=O)Cn1c(=O)c2cccn2c2ccccc21)Cc1ccccc1 | - | - | - | - | - | - | - | -
Cc1cc(N2CCOCC2)n2ncc(-c3ccc(Cl)cc3)c2n1 | - | - | - | - | - | - | - | -
Cc1c(NC(=O)Cc2noc3ccccc23)cccc1[N+](=O)[O-] | - | - | - | - | - | . | . | .
Cc1ccc(-c2nc3cnccn3c2Nc2ccccc2)o1 | - | - | 10 | - | - | - | - | -
O=c1cc(CN2CC(O)Cc3ccc4ccccc4c32)nc2sccn12 (stereo unspecified) | - | - | 6 | - | - | 20% | - | -
CCC(C(=O)OCC(=O)Nc1cccc(C(C)=O)c1)c1ccccc1 (stereo unspecified) | - | - | - | - | - | . | . | .
O=C(CSc1ncn[nH]1)N1N=C2/C(=C/c3ccccc3)CCCC2C1c1ccccc1 (stereo unspecified) | - | - | 5.1 | - | - | 10% | - | -
Nc1c(C(=O)c2ccccc2)sc2c1c(=O)[nH]c(=O)n2-c1ccccc1 | - | - | - | - | - | . | 38% | -
S=c1[nH]nc(-c2ccncc2)n1/N=C/c1cn(-c2ccccc2)nc1-c1ccc(Cl)cc1 | - | - | - | - | - | - | - | -
COc1ccc(C)cc1S(=O)(=O)NC(C)C(=O)Nc1ccc2c(c1)OCO2 (stereo unspecified) | - | - | - | - | - | . | . | .
COc1ccc(C(=O)c2sc(Nc3ccccc3F)nc2N)cc1 | - | - | - | - | - | . | - | -
Cc1nc2c3ccccc3nc(NNC(=O)CCC(=O)NCCN3CCN(c4ccccc4)CC3)n2n1 | - | - | - | - | - | . | . | .
Nc1c(C(=O)O)cnc2c(-c3ccc(Cl)cc3)cnn12 | - | - | 7.7 | - | - | 24% | 31% | -
Cc1ccc(CNC(=O)c2cc3c(C)nc4ccccc4c3o2)cc1 | - | - | - | - | - | . | . | .
CCCCC1=CC2=C(c3ccco3)C(=O)C(C)(OC(=O)c3ccc(OC)cc3)C(=O)C2=CN1CCCCO (stereo unspecified) | - | - | - | - | - | - | - | -
Fc1ccc(OCCOCCN2CCCC2)cc1 | - | - | - | - | - | . | . | .
CC1=NN(Cc2ccccc2)C(=O)C1C(c1ccc(Cl)cc1)C(C#N)C#N (stereo unspecified) | - | - | - | - | - | - | - | 7.0%
